{
  "source": "ChEMBL document CHEMBL1127795",
  "about": "“Small-molecule immunostimulants. Synthesis and activity of 7,8-disubstituted guanosines and structurally related compounds” (1994)",
  "key": {"Mus musculus [1]": {"test_system": "Mus musculus", "test": "In vivo natural killer cell response in splenocytes of mice injected with 2 mg parenteral dose. % lysis of YAC-1 cells at effector: target ratio of 100:1", "format": "functional", "summary_of_the_method": "(§1)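 Each mouse received 2 mg compound, and spleens were taken at 48 h. Splenocyte NK activity was measured as specific lysis of 5 × 10⁴ ⁵¹Cr-labelled YAC-1 cells over 4 h at four effector:target ratios. Results are mean % lysis ± one standard deviation, N = 3–5 mice per group.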"}, "Mus musculus [2]": {"test_system": "Mus musculus", "test": "In vivo natural killer cell response in splenocytes of mice injected with 2 mg intravenous dose. % lysis of YAC-1 cells at effector: target ratio of 200:1", "format": "functional", "summary_of_the_method": "(§2)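 Mice dosed intravenously with 2 mg compound, with saline as the vehicle control. Spleens were removed 48 h later. Splenocytes were tested against 5 × 10⁴ ⁵¹Cr-labelled YAC-1 target cells in a 4-h ⁵¹Cr-release assay at four effector:target ratios. Results are mean % lysis ± one standard deviation, N = 3–5 mice per group.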"}, "Mus musculus [3]": {"species": "Mus musculus", "test": "Ability to act as B-cell mitogens", "format": "functional", "conditions": "read-out: ED50 (the source's name)", "summary_of_the_method": "(§3)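 CBA/CaJ mouse spleen cells (1 × 10⁵/0.2 mL) exposed to graded compound concentrations, dissolved in water or DMSO and diluted in medium, for 24 h. [³H]thymidine then added for a further 24 h; incorporation by scintillation counting. ED50 and maximal response expressed relative to a concurrently run standard (loxoribine in most cases).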"}, "Mus musculus [4]": {"species": "Mus musculus", "test": "Augment antibody response of B cells to sheep red blood cell (SRBC) challenge (adjuvanticity)", "format": "functional", "conditions": "read-out: ED50 (the source's name)", "summary_of_the_method": "(§4)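 CBA/CaJ spleen cells depleted of T cells with anti-T cell monoclonal antibody (1:1000, 30 min, 4 °C) then complement (37 °C, 45 min). Cultured ± 0.1% SRBC antigen in serum-containing medium with compound from zero to 10⁻³ M for 4 d. Plaque-forming cells counted in agarose with guinea pig complement. ED50 and maximal response relative to a concurrent standard.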"}, "Mus musculus [5]": {"test_system": "Mus musculus", "test": "In vivo natural killer cell response in splenocytes of mice injected with 2 mg subcutaneous dose. % lysis of YAC-1 cells at effector: target ratio of 100:1", "format": "functional", "summary_of_the_method": "(§5)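 Mice dosed subcutaneously with 2 mg compound, with sesame oil as the vehicle control. Splenocytes were harvested 48 h after dosing and assayed in a 4-h ⁵¹Cr-release test against 5 × 10⁴ labelled YAC-1 cells at four effector:target ratios. Results are mean % lysis ± one standard deviation, 3–5 mice per group.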"}, "YAC-1 [6]": {"test_system": "YAC-1", "test": "Percent of maximum response was tested for its ability to stimulate the natural killer response in murine in vitro cell assays", "format": "functional, Mus musculus"}, "Mus musculus [7]": {"test_system": "Mus musculus", "test": "In vivo natural killer cell response in splenocytes of mice injected with 2 mg intravenous dose % lysis of YAC-1 cells at effector: target ratio of 25:1", "format": "functional", "summary_of_the_method": "as §2"}, "Mus musculus [8]": {"test_system": "Mus musculus", "test": "In vivo natural killer cell response in splenocytes of mice injected with 2 mg subcutaneous dose. % lysis of YAC-1 cells at effector: target ratio of 25:1", "format": "functional", "summary_of_the_method": "as §5"}, "Mus musculus [9]": {"test_system": "Mus musculus", "test": "In vivo natural killer cell response in splenocytes of mice injected with 2 mg intravenous dose. % lysis of YAC-1 cells at effector: target ratio of 100:1", "format": "functional", "summary_of_the_method": "as §2"}, "Mus musculus [10]": {"test_system": "Mus musculus", "test": "In vivo natural killer cell response in splenocytes of mice injected with 2 mg subcutaneous dose. % lysis of YAC-1 cells at effector: target ratio of 50:1", "format": "functional", "summary_of_the_method": "as §5"}, "Mus musculus [11]": {"test_system": "Mus musculus", "test": "In vivo natural killer cell response in splenocytes of mice injected with 2 mg parenteral dose. % lysis of YAC-1 cells at effector: target ratio of 50:1", "format": "functional", "summary_of_the_method": "as §1"}, "Mus musculus [12]": {"test_system": "Mus musculus", "test": "In vivo natural killer cell response in splenocytes of mice injected with 2 mg subcutaneous dose. % lysis of YAC-1 cells at effector: target ratio of 200:1", "format": "functional", "summary_of_the_method": "as §5"}, "Mus musculus [13]": {"test_system": "Mus musculus", "test": "In vivo natural killer cell response in splenocytes of mice injected with 2 mg parenteral dose. % lysis of YAC-1 cells at effector: target ratio of 25:1", "format": "functional", "summary_of_the_method": "as §1"}, "Mus musculus [14]": {"species": "Mus musculus", "test": "Percent of maximum response was tested to augment the antibody response of B cells to sheep red blood cell challenge", "format": "functional", "summary_of_the_method": "as §4"}, "Mus musculus [15]": {"test_system": "Mus musculus", "test": "In vivo natural killer cell response in splenocytes of mice injected with 2 mg parenteral dose % lysis of YAC-1 cells at effector: target ratio of 200:1", "format": "functional", "summary_of_the_method": "as §1"}, "Mus musculus [16]": {"species": "Mus musculus", "test": "Percent of maximum response was tested for its ability to act as B-cell mitogens (mitogenicity)", "format": "functional", "summary_of_the_method": "as §3"}, "YAC-1 [17]": {"test_system": "YAC-1", "test": "Stimulation of natural killer (NK) response in Yac-1 cell line (mouse, lymphoma)", "format": "functional", "conditions": "read-out: ED50 (the source's name)"}, "Mus musculus [18]": {"test_system": "Mus musculus", "test": "In vivo natural killer cell response in splenocytes of mice injected with 2 mg intravenous dose. % lysis of YAC-1 cells at effector: target ratio of 50:1", "format": "functional", "summary_of_the_method": "as §2"}, "Mus musculus [19]": {"species": "Mus musculus", "test": "Effective dose was tested for its ability to act as B-cell mitogens (mitogenicity)", "format": "functional", "conditions": "read-out: ED50 (the source's name)", "summary_of_the_method": "as §3"}, "YAC-1 [20]": {"test_system": "YAC-1", "test": "Percent of maximum response was tested for its ability to stimulate the natural killer (NK) response in murine in vitro cell assays", "format": "functional, Mus musculus"}, "YAC-1 [21]": {"test_system": "YAC-1", "test": "Tested for its ability to stimulate the natural killer (NK) response in murine in vitro cell assays", "format": "functional", "conditions": "Mus musculus, read-out: ED50 (the source's name)"}, "Mus musculus [22]": {"test_system": "Mus musculus", "test": "In vivo natural killer cell response in splenocytes of mice injected with 2 mg parenteral dose % lysis of YAC-1 cells at effector: target ratio of 100:1", "format": "functional", "summary_of_the_method": "as §1"}, "Mus musculus [23]": {"test_system": "Mus musculus", "test": "In vivo natural killer cell response in splenocytes of mice injected with 2 mg intravenous dose % lysis of YAC-1 cells at effector: target ratio of 100:1", "format": "functional", "summary_of_the_method": "as §2"}, "Mus musculus [24]": {"test_system": "Mus musculus", "test": "In vivo natural killer cell response in splenocytes of mice injected with 2 mg parenteral dose % lysis of YAC-1 cells at effector: target ratio of 50:1", "format": "functional", "summary_of_the_method": "as §1"}, "Mus musculus [25]": {"test_system": "Mus musculus", "test": "In vivo natural killer cell response in splenocytes of mice injected with 2 mg intravenous dose % lysis of YAC-1 cells at effector: target ratio of 200:1", "format": "functional", "summary_of_the_method": "as §2"}, "Mus musculus [26]": {"test_system": "Mus musculus", "test": "In vivo natural killer cell response in splenocytes of mice injected with 2 mg intravenous dose % lysis of YAC-1 cells at effector: target ratio of 50:1", "format": "functional", "summary_of_the_method": "as §2"}},
  "note": "Several values for one entry are separate records, joined by “and”; a condition that tells them apart may be missing. Equal values may be shown once.",
  "data": [
    {"smiles": "C=CCn1c(=O)n([C@@H]2O[C@H](CO)[C@@H](O)[C@H]2O)c2nc(N)[nH]c(=O)c21", "note": "[LOXORIBINE]", "values": [
      {"measurement": "Ratio", "setting": "Mus musculus [1]", "result": 18.9},
      {"measurement": "Ratio", "setting": "Mus musculus [2]", "result": 52.2},
      {"measurement": "EC50", "setting": "Mus musculus [3]", "result": 10, "unit": "µM"},
      {"measurement": "EC50", "setting": "Mus musculus [4]", "result": 3, "unit": "µM"},
      {"measurement": "Ratio", "setting": "Mus musculus [5]", "result": 19.5},
      {"measurement": "Max response", "setting": "YAC-1 [6]", "result": 100, "unit": "%"},
      {"measurement": "Ratio", "setting": "Mus musculus [7]", "result": 22.8},
      {"measurement": "Ratio", "setting": "Mus musculus [8]", "result": 9.3},
      {"measurement": "Ratio", "setting": "Mus musculus [9]", "result": 48.9},
      {"measurement": "Ratio", "setting": "Mus musculus [10]", "result": 12.7},
      {"measurement": "Ratio", "setting": "Mus musculus [11]", "result": 11.8},
      {"measurement": "Ratio", "setting": "Mus musculus [12]", "result": 27.6},
      {"measurement": "Ratio", "setting": "Mus musculus [13]", "result": 7.7},
      {"measurement": "Max response", "setting": "Mus musculus [14]", "result": 100, "unit": "%"},
      {"measurement": "Ratio", "setting": "Mus musculus [15]", "result": 29.6},
      {"measurement": "Max response", "setting": "Mus musculus [16]", "result": 100, "unit": "%"},
      {"measurement": "EC50", "setting": "YAC-1 [17]", "result": 13, "unit": "µM"},
      {"measurement": "Ratio", "setting": "Mus musculus [18]", "result": 38.6}
    ]},
    {"smiles": "C=CCn1c(=O)n(C2CN(CCCC)CC(CO)O2)c2nc(N)nc(O)c21", "note": "(configuration not stated)", "values": [
      {"measurement": "EC50", "setting": "Mus musculus [19]", "result": 49, "unit": "µM"},
      {"measurement": "EC50", "setting": "Mus musculus [4]", "result": 5, "unit": "µM"},
      {"measurement": "Max response", "setting": "YAC-1 [20]", "result": 94, "unit": "%"},
      {"measurement": "EC50", "setting": "YAC-1 [21]", "result": 17, "unit": "µM"},
      {"measurement": "Max response", "setting": "Mus musculus [14]", "result": 38, "unit": "%"},
      {"measurement": "Max response", "setting": "Mus musculus [16]", "result": 52, "unit": "%"}
    ]},
    {"smiles": "C=CCn1c(=O)n(C2C=CC(CO)O2)c2nc(N)nc(O)c21", "note": "(configuration not stated)", "values": [
      {"measurement": "Ratio", "setting": "Mus musculus [22]", "result": "33.2 and 15.7"},
      {"measurement": "Ratio", "setting": "Mus musculus [23]", "result": 36.4},
      {"measurement": "Ratio", "setting": "Mus musculus [24]", "result": 25.2},
      {"measurement": "EC50", "setting": "Mus musculus [3]", "result": 30, "unit": "µM"},
      {"measurement": "EC50", "setting": "Mus musculus [4]", "result": 6, "unit": "µM"},
      {"measurement": "Max response", "setting": "YAC-1 [6]", "result": 89, "unit": "%"},
      {"measurement": "Ratio", "setting": "Mus musculus [7]", "result": 16.1},
      {"measurement": "Max response", "setting": "Mus musculus [14]", "result": 45, "unit": "%"},
      {"measurement": "Ratio", "setting": "Mus musculus [25]", "result": 47.4},
      {"measurement": "Ratio", "setting": "Mus musculus [26]", "result": 25.7},
      {"measurement": "Ratio", "setting": "Mus musculus [15]", "result": 50.8},
      {"measurement": "Max response", "setting": "Mus musculus [16]", "result": 84, "unit": "%"},
      {"measurement": "EC50", "setting": "YAC-1 [17]", "result": 11, "unit": "µM"}
    ]}
  ]
}
